In ChEMBL document CHEMBL1127480, “Evaluation of a vitamin-cloaking strategy for oligopeptide therapeutics: biotinylated HIV-1 protease inhibitors” (J Med Chem, 1994):
Active and inactive are the calls of the source. The calls are words filed in the database; no cut-off is given here.

Key:
[1] = Inhibition of p24 expression in HIVD34-infected PBMC assay on day 4 at concentration of 40 nM; type: functional; details: Homo sapiens, 96 h
[2] = Inhibition of viral RNA in HIVD34-infected PBMC assay on day 4 at concentration of 4 nM; type: functional; details: Homo sapiens, 96 h
[3] = Inhibition of viral RNA in HIVD34-infected PBMC assay on day 4 at concentration of 40 nM; type: functional; details: Homo sapiens, 96 h
[4] = Inhibition of p24 expression in HIVD34-infected PBMC assay on day 4 at concentration of 4 nM; type: functional; details: Homo sapiens, 96 h
Caco-2 [5] = assay: Effect on the apical to basolateral transport of [3H]biotin in caco-2-cell monolayer; type: functional, Homo sapiens
How it was run: (§1)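 Caco-2 monolayers (passage 25) on Transwell inserts, equilibrated 30 min in HBSS with 25 mM glucose, 10 mM Hepes pH 7.35 at 37 °C. Apical side given 10 nM [3H]biotin alone or with 300 μM unlabeled biotin or conjugate (final MeOH 1–5%). Basolateral samples taken over time; [3H]mannitol integrity marker; Student's t-test; triplicate determinations.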

[6] = biological target: Human immunodeficiency virus type 1 protease (Human immunodeficiency virus 1, UniProt Q72874); assay: In vitro inhibitory activity against […]
CV-1 [7] = assay: Inhibition of p24 expression was measured at 1 uM using vVK/CV-1 assay; type: functional, Cercopithecidae; details: Chlorocebus aethiops
Caco-2 [8] = assay: % control value in caco-2-cell monolayer; type: functional, Homo sapiens; parameters: concentration or dose not given beside the values; how it was run: as §1
[9] = p24 expression was measured by PBMC assay on day 4 at concentration of 10 nM; type: functional; details: Homo sapiens, 96 h
[10] = Inhibition of viral RNA in HIVD34-infected PBMC assay on day 4 at concentration of 1 nM; type: functional; details: Homo sapiens, 96 h
[11] = Inhibition of viral RNA in HIVD34-infected PBMC assay on day 4 at concentration of 10 nM; type: functional; details: Homo sapiens, 96 h
[12] = Inhibition of viral RNA in PBMC assay on day 4 at concentration of 100 nM; type: functional; details: Homo sapiens, 96 h
[13] = Inhibition of p24 expression in PBMC assay on day 4 at concentration of 100 nM; type: functional; details: Homo sapiens, 96 h
[14] = p24 expression was measured by PBMC assay on day 4 at concentration of 1 nM; type: functional; details: Homo sapiens, 96 h
[15] = Inhibition of viral RNA in HIVD34-infected PBMC assay on day 4 at a concentration of 100 nM; type: functional; details: Homo sapiens, 96 h
[16] = Inhibition of p24 expression in HIVD34-infected PBMC assay on day 4 at concentration of 100 nM; type: functional; details: Homo sapiens, 96 h
[17] = Inhibition of p24 expression in HIVD34-infected PBMC assay on day 4 at concentration of 1 nM; type: functional; details: Homo sapiens, 96 h
[18] = Inhibition of p24 expression in HIVD34-infected PBMC assay on day 4 at concentration of 10 nM; type: functional; details: Homo sapiens, 96 h
CV-1 [19] = assay: Inhibition of p24 expression was measured at 1 uM using vaccinia virus vVK/CV-1 assay; Inactive; type: functional, cell-based; details: Cercopithecidae
CV-1 [20] = assay: Inhibition of p24 expression was measured at 1 uM using vVK/CV-1 assay; Inactive; type: functional, cell-based; details: Cercopithecidae

Row | SMILES | Transport (Caco-2 [5]) | Ki [6] | inhibition at 1 µM (CV-1 [7]) | Control (Caco-2 [8]) | other results
1 | Cc1cn([C@H]2C[C@H](N=[N+]=[N-])[C@@H](CO)O2)c(=O)[nH]c1=O [ZIDOVUDINE] | – | – | – | – | inhibition at 0.04 µM [1]: 81%; inhibition at 0.004 µM [2]: 0%; inhibition at 0.04 µM [3]: 90%; inhibition at 0.004 µM [4]: 2%
2 | CC[C@@H](C)[C@H](NC(=O)[C@H](C(C)C)[C@@H](O)[C@H](O)[C@H](CC1CCCCC1)NC(=O)CCCC[C@@H]1SCC2NC(=O)N[C@@H]21)C(=O)NCc1ccccn1 (some centres undefined) | 24.1 pM min-1 (mg of protein)-1 | 45 nM | 9% | 129% | –
3 | CC[C@@H](C)[C@H](NC(=O)[C@H](C(C)C)[C@@H](O)[C@H](O)[C@H](CC1CCCCC1)NC(=O)c1ccccc1SCCCCC[C@@H]1SCC2NC(=O)NC21)C(=O)NCCc1scnc1C (some centres undefined) | – | 4 nM | 34% | – | –
4 | CC[C@@H](C)[C@H](NC(=O)[C@H](C(C)C)[C@@H](O)[C@H](O)[C@H](CC1CCCCC1)NC(=O)c1ccccc1OCCCCC[C@@H]1SC[C@H]2NC(=O)N[C@@H]12)C(=O)NCc1ccccn1 | 15.8 pM min-1 (mg of protein)-1 | 10 nM | 24% | 85% | inhibition at 0.01 µM [9]: 5%; inhibition at 0.001 µM [10]: 15%; inhibition at 0.01 µM [11]: 10%; inhibition at 0.1 µM [12]: 17%; inhibition at 0.1 µM [13]: 83%; inhibition at 0.001 µM [14]: 2%
5 | CC[C@H](C)[C@H](NC(=O)[C@H](C(C)C)[C@@H](O)[C@H](O)[C@H](CC1CCCCC1)NC(=O)[C@H](Cc1c[nH]cn1)NC(=O)COc1cccc2ccccc12)C(=O)NCc1ccccn1 | – | < 1 nM | > 80% | – | inhibition at 0.1 µM [15]: 98%; inhibition at 0.1 µM [16]: 95%; inhibition at 0.001 µM [10]: 30%; inhibition at 0.01 µM [11]: 80%; inhibition at 0.001 µM [17]: 38%; inhibition at 0.01 µM [18]: 82%
6 | CC[C@@H](C)[C@@H](CNC(=O)CCCC[C@@H]1SC[C@@H]2NC(=O)NC21)NC(=O)[C@H](C(C)C)[C@@H](O)[C@H](O)[C@H](CC1CCCCC1)NC(=O)c1ccccc1OCCOc1ccccc1 (some centres undefined) | – | > 100 nM | – | – | inhibition (CV-1 [19]): inactive
7 | CC[C@@H](C)[C@H](NC(=O)[C@H](C(C)C)[C@@H](O)[C@H](O)[C@H](CC1CCCCC1)NC(=O)CCCCCNC(=O)CCCC[C@@H]1SCC2NC(=O)N[C@@H]21)C(=O)NCc1ccccn1 (some centres undefined) | 20.6 pM min-1 (mg of protein)-1 | 20 nM | – | 111% | inhibition (CV-1 [20]): inactive
8 | CC[C@@H](C)[C@H](NC(=O)[C@H](C(C)C)[C@@H](O)[C@H](O)[C@H](CC1CCCCC1)NC(=O)CCCC[C@@H]1SCC2NC(=O)NC21)C(=O)NCCc1scnc1C (some centres undefined) | – | 130 nM | 15% | – | –
9 | O=C(O)CCCC[C@@H]1SC[C@@H]2NC(=O)N[C@@H]21 [BIOTIN] | 0 pM min-1 (mg of protein)-1 | – | – | 0% | –
10 | CC[C@@H](C)[C@H](NC(=O)[C@H](C(C)C)[C@@H](O)[C@H](O)[C@H](CC1CCCCC1)NC(=O)c1ccccc1SCCCCC[C@@H]1SCC2NC(=O)NC21)C(=O)NCc1ccccn1 (some centres undefined) | – | 53 nM | – | – | –
11 | CC[C@@H](C)[C@H](NC(=O)[C@H](C(C)C)[C@@H](O)[C@H](O)[C@H](CC1CCCCC1)NC(=O)[C@@H](NC(=O)CCCC[C@H]1SC[C@H]2NC(=O)NC21)C(C)C)C(=O)NCc1ccccn1 (some centres undefined) | 22.7 pM min-1 (mg of protein)-1 | < 4 nM | 26% | 122% | inhibition at 0.001 µM [10]: 18%; inhibition at 0.01 µM [11]: 22%; inhibition at 0.001 µM [17]: 7%; inhibition at 0.1 µM [12]: 69%; inhibition at 0.1 µM [13]: 89%; inhibition at 0.01 µM [18]: 11%
